Consider 13 molecules from PubChem BioAssay AID1453 (NMMLSC, 2008).

This assay deals with Broad substrate specificity ATP-binding cassette transporter ABCG2 (Homo sapiens) (UniProt Q9UNQ0). Briefly: ABCG2 efflux pump inhibitors, confirmation, single point, IgMXP3 cells, ABCB1 counter-screen paired (AID 1453).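 Also: 0% = DMSO wells and 100% = nicardipine pump inhibitor wells.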 The settings on record: JC-1 efflux, flow cytometry, at 6.6 µM, stronger effect = higher value. A digest of the protocol: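 Assay system: drug-resistant IgMXP3 cells expressing human ABCG2; Input: 3 million cells per mL final in well; Reagent: JC-1 substrate; Doses: single test compound dose, 6.6 µM final; Times: 10 min end-over-end mixing at 25 °C before reading; Technique: high-throughput flow cytometry, JC-1 green median fluorescence, 530 ± 20 nm.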

Broadly, the inhibition is the drop in the measured response relative to a control, in per cent.

The list shows a part of the results. A number with no mark means an inactive call.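 The calls were made as follows: active = inhibition above 50%; inactive = the rest.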

Broad substrate specificity ATP-binding cassette transporter ABCG2 (Homo sapiens), sequence (Q9UNQ0 whole entry, looked up): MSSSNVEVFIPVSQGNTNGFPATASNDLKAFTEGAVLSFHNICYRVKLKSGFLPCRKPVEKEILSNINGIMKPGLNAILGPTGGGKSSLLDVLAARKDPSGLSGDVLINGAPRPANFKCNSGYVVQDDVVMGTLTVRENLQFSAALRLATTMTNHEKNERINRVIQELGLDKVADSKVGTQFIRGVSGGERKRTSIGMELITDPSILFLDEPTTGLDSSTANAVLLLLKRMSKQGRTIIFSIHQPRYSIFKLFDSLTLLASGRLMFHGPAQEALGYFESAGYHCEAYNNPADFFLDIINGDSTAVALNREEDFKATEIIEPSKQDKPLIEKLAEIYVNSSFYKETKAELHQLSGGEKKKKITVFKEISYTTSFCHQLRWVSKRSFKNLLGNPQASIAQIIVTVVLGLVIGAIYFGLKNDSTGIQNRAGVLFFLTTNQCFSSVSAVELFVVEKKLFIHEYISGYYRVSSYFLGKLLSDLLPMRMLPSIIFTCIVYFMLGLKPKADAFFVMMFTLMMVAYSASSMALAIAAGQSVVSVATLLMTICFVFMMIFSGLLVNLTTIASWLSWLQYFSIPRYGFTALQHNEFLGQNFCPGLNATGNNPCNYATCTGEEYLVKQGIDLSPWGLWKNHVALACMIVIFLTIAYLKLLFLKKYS

With `CCOCC(=O)Nc1sc2c(c1C(=O)OCC)CCCC2`, the inhibition was 38.7%.
On to `CCOC(=O)c1sc(NC(=O)CSc2nnc(-c3ccco3)o2)c(C(=O)OCC)c1C`, for which the inhibition is 37%.
As for `Cc1c(CCOC(=O)CC23CC4CC(CC(C)(C4)C2)C3)sc[n+]1Cc1ccc([N+](=O)[O-])cc1`, the inhibition was 27.4%.
With `Cc1ccc(-n2c(SCC(=O)Nc3ncc(Cl)cc3Cl)nc3ccccc32)cc1` the figure was 28.9%.
Consider `Cc1cccc2cc(CN(Cc3cccs3)C(c3nnnn3C3CCCC3)C(C)C)c(=O)[nH]c12` (stereo not drawn), for which the inhibition is 39.9%.
To `COc1ccc(-n2c(C)cc(C(=O)COC(=O)c3cc(OC)c(OC)cc3NC(=O)c3cccs3)c2C)cc1` belongs 14.8%; to `COc1cccc(NC(=O)c2ccc(Cn3cc([N+](=O)[O-])cn3)o2)c1`, 21.8%; to `C/C(=N\Nc1ncc(Cl)cc1Cl)c1ccc(S(=O)(=O)NCc2ccco2)cc1`, 21.6%.
To `CCN1/C(=C/c2ccc3ccc(C)cc3[n+]2CC)Sc2ccccc21` belongs 31.6%; to `Cc1ccc(OCC(O)CN2CCN(CC(O)COc3ccc(C)cc3Cl)CC2)c(Cl)c1` (stereo not drawn), 8.02%.
With `C=CCn1c(SCCOc2ccc(OC)cc2)nnc1C(NC(=O)c1ccc(OC)cc1)C(C)C` (stereo not drawn) the figure was 15.5%.
For `O=C(Cc1c[nH]c2ccccc12)N/N=C/c1cccc(F)c1`, the inhibition was 19.6%.
With `COc1ccc(C)cc1NC(=O)C(Sc1ccccc1)c1ccccc1` (stereo not drawn) the figure was 10.9%.
